HSV replic up: increases HSV replication in cells. HSV replication augmentation in cells, fold increase. maximum fold increase. 0.005% of 220,000 active; in the data active = maximum fold increase above about 1.5; inconclusive = no clear call, values can overlap the other calls; tested in PC3 cells
ROMK primary: modulators of human ROMK potassium channel; Tet-inducible ROMK, thallium flux fluorescence; actives lie on both sides; 2% of 130,000 active; B-score at 10 µM; P48048;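 active = signal ratio slope over the read window, or its plate-corrected B-score, at least 3 SD from the plate mean, either direction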;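 also: B-score of the F/F0 ratio slope over 7 to 12 s after thallium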
Target sequence (P48048 whole entry, looked up): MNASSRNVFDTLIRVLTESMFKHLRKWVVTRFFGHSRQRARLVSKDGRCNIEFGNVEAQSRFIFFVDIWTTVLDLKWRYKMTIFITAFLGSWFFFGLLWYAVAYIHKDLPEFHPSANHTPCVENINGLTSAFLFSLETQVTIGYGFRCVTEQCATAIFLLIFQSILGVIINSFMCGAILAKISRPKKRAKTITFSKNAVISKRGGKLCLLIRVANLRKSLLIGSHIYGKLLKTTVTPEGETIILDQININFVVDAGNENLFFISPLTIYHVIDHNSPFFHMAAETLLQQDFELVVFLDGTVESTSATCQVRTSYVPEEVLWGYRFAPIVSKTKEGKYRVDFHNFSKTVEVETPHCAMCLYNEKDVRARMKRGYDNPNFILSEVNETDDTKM
bCat nuc transl: beta-catenin nuclear translocation modulation | nuclear translocation activity, % at 5 µM | 0.3% of 190,000 active | HeLa beta-catenin nuclear translocation, immunofluorescence imaging | AID 1665;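 active = nuclear translocation activity above 50% at 5 µM, with a well cell count of 50 or more; inconclusive = wells under 50 cells across six images, flagged as toxic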;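 also: per-cell ratio of nuclear to cytoplasmic median beta-catenin stain intensity; plate controls were DMSO negative control for no effect and GSK-3 inhibitor IX positive control for full effect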
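Test system: HeLa cells, endogenous beta-catenin; Compound: single 5 µM dose plus 0.02–20 µM confirmation series; Times: compound exposure 24 h at 37°C; Signal: fluorescence imaging of beta-catenin antibody stain plus DAPI; Read-out: % activation, nuclear-to-cytoplasmic median beta-catenin signal ratio per cell.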
MT stabilizer: microtubule stabilizers in HeLa cells; HeLa tubulin immunostaining HCS, 24 h; share of cells brighter than vehicle mean+2SD; % tubulin-high responders, % at 10 µM; 0.83% of 200,000 active; AID 2205;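 active = plate Z-score above 3 for both tubulin-high and condensed-nucleus cell shares, with cell loss under 80%, at 10 µM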;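 also: anti alpha tubulin signal scored within the nucleus-defined area of each cell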
INS promoter inh: TRM-6 insulin promoter activity inhibition; TRM-6 cells (human fetal islet line), insulin promoter-eGFP reporter, imaging; reporter expression induced with tamoxifen; inhibition, % at 2 µM; 0.9% of 130,000 active; AID 1273;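 active = inhibition above the mean plus 3 SD, with well images judged a real hit on visual review, cut at about 60% in these data, passing the limit was not always enough; inconclusive = inhibition over the cutoff but images rejected on review; inactive = inhibition not above the cutoff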
ROMK retest: retested hit modulating human ROMK potassium channel | shares compounds with ROMK primary | ROMK thallium flux, fluorescence ratio; hits give low values | normalized thallium flux (F/F0 slope) at 10 µM | 54% of 3,000 active;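 active = Flux at 10 µM at least 3 SD below or above vehicle control mean in one or both replicates; inconclusive = no clear call, values can overlap the other calls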
* hit, by the source's call; i = inactive; u = inconclusive; x = not tested or not shown. Hits are enriched below; roughly 2.4% of the tested compounds scored in any of these assays.

SMILES | HSV replic up | ROMK primary | bCat nuc transl | MT stabilizer | INS promoter inh | ROMK retest
CCOc1cc(/C=C/C(=O)OCC(=O)NC2CCS(=O)(=O)C2)ccc1OCc1ccccc1 (stereo unspecified) | i | x | 0 | 3 | 43 | x
Cc1ccccc1NC(=O)COC(=O)c1ccc(S(C)(=O)=O)c([N+](=O)[O-])c1 | i | -3.5* | -5 | 2 | -29 | u
COc1cc(/C=C2\SC(=S)N(Nc3ncc(C(F)(F)F)cc3Cl)C2=O)ccc1O | u | -3.7* | x | 7 | 49 | 0.064*
Cc1ccc(Cn2nnc3c(=O)n(CC(=O)NCc4ccccc4)cnc32)cc1 | i | 2.3* | -1 | 4 | 10 | 0.089
CN(C)c1ccc(/C=c2\sc3n(c2=O)CCCN=3)cc1 | i | -4.4* | -2 | 3 | x | 0.054*
COC(=O)C1CCN(Cc2cn(-c3ccccc3)nc2-c2ccc3c(c2)OCO3)CC1 | i | -0.79 | -1 | 2 | x | x
O=C(C1CCCO1)N1N=C(c2ccc(Br)cc2)CC1c1ccco1 (stereo unspecified) | i | -3.4* | -1 | 2 | 11 | 0.058*
COc1ccc(N=C2S/C(=C\c3ccc(OCC(=O)O)cc3)C(=O)N2CCc2c[nH]c3ccccc23)cc1 | i | 8.5* | 1 | 2 | x | 0.12*
CCn1c(SC(C)C)nnc1-c1cc(-c2ccccc2)sc1N | i | -2.8* | -1 | 3 | -50 | 0.073
CCCCNc1cc(C)nc(NCc2ccccc2)n1 | i | -4.1* | 38 | 10* | x | 0.051*
Cc1ccc(-c2nn(-c3ccccc3)cc2C2SCC(=O)N2Cc2ccccc2)o1 (stereo unspecified) | i | x | -4 | 2 | u | 0.078
Cn1c(N2CCOCC2)nc2c1c(=O)n(Cc1ccc(Cl)c(Cl)c1)c(=O)n2C | i | -3.7* | x | 4 | 0 | 0.068*
O=S(=O)(Nc1nc2ccccc2nc1Nc1ccc2c(c1)OCCO2)c1cccs1 | i | x | -10 | 3 | 27 | u
COC(=O)[C@@H]1C[C@@]2(O)[C@@H](O)[C@@H](O)[C@@H](O)C[C@H]2N1Cc1ccc(Cl)cc1 | i | x | -1 | x | x | x
O=C(c1ccco1)N1CCN(c2ncnc3c2nnn3Cc2ccccc2Cl)CC1 | i | -5.1* | 0 | 1 | -6 | 0.07
COc1cccc(CC2CC(=O)N(c3ccc4c(C)cc(=O)oc4c3)C2=O)c1 (stereo unspecified) | i | 0.26 | 2 | 3 | 27 | x
O=C(ON=C1CCN(c2ccc([N+](=O)[O-])cc2)CC1)c1ccccc1 | x | x | -1 | 2 | x | 0.067*
COc1cccc(NC(=O)CSC(N)=O)c1 | i | -1.3 | x | 2 | 33 | x
CCOC(=O)N1CCC(n2c(SCC(=O)Nc3ccccc3OC)nc3ccccc3c2=O)CC1 | i | -4.2* | -1 | 1 | 48 | 0.065*
Cc1cc(C)n2nc(SCC(=O)c3cc(C)n(-c4cc(C)on4)c3C)nc2n1 | i | x | 5 | 3 | x | 0.078
COc1ccc(CNC(=O)C2CCC(CNc3c(N4CCC(C)CC4)c(=O)c3=O)CC2)cc1 (stereo unspecified) | i | 2.1 | 0 | x | x | x
O=C1c2ccccc2C(=O)N1CCCCN(C(=O)c1ccco1)c1ccc(Cl)cc1 | i | -3.4* | x | 5 | -93 | 0.049*
CC(C(Sc1ccccc1N)c1ccccc1)[N+](=O)[O-] (stereo unspecified) | i | -5.1* | 1 | x | x | 0.042*
COC(=O)CCn1c(C)cc(C(=O)COc2ccccc2C(N)=O)c1C | i | -5.4* | -4 | 3 | 0 | u
CCOc1ncccc1C(=O)N1CCN(c2cccc(C)c2C)CC1 | i | 7.3* | 186* | 11* | x | 0.082
SMILES | HSV replic up | ROMK primary | bCat nuc transl | MT stabilizer | INS promoter inh | ROMK retest
COc1cccc(N(C(=O)Cn2nnc(-c3ccc(Cl)cc3)n2)C(C(=O)NCC2CCCO2)c2ccc(C)cc2)c1 (stereo unspecified) | i | x | 0 | 2 | x | x
O=C(N/N=C\c1cccc(Cl)c1)c1n[nH]c2c1CCCC2 | i | 0.9 | -2 | 5 | 7 | x
CC(=O)N(NC(=O)c1ccc(C)cc1)C1CC(=O)N(c2ccccc2Cl)C1=O (stereo unspecified) | i | -0.17 | -1 | 4 | x | x
CCCc1ccc(Oc2cn[nH]c2-c2ccc(O)c(C)c2O)cc1 | i | -4* | 4 | 4 | -16 | 0.058*
COc1ccc2[nH]c(=O)c(CN(C(C)=O)C3CCCCC3)cc2c1 | i | 0.47 | -8 | 2 | x | x
COC(=O)N/N=C/c1ccc(OC(=O)c2ccco2)c(OC)c1 | i | 4.6* | -1 | x | x | 0.073
Cc1ccc2cc(C=O)c(Cl)nc2c1 | i | 3.7* | 2 | 2 | x | 0.083
CC(=O)c1ccc2cccc3c2c1N=CN3C | x | x | 5 | 1 | -130 | 0.049*
CN(c1ccccc1)S(=O)(=O)c1ccc(Cl)c(C(=O)Nc2nc3ccccc3[nH]2)c1 | i | 0.009 | 2 | 4 | 9 | x
COc1ccc(-c2cn3cccnc3n2)cc1F | i | x | -4 | 4 | 57 | x
COC(=O)CSc1nnc(-c2ccc(NS(=O)(=O)c3ccccc3)cc2)o1 | i | -3.5* | -7 | 6 | x | 0.056*
COc1cc(CNC(C)C)c(Br)cc1OC1CCCC1 | i | 0.22 | 0 | 3 | x | x
COc1ccccc1-c1cc(C(=O)Nc2ccccc2SC)no1 | i | 0.33 | 3 | 3 | x | x
CCC1CCCCN1S(=O)(=O)c1ccc(S(=O)(=O)N(Cc2ccccn2)CC2CCCO2)cc1 (stereo unspecified) | i | -2.4 | -2 | 7 | 16 | x
C=CCn1c(=N)n(CC(O)COc2ccccc2OC)c2ccccc21 (stereo unspecified) | i | x | x | 7 | x | x
O=C1Nc2ccccc2/C1=C/c1cccnc1 | i | -1.8 | 2 | 5 | -133 | x
CCCCn1c(=N)n(CCOc2ccc(C)cc2)c2ccccc21 | x | -3.5* | -1 | 2 | 0 | 0.051*
NC(=O)c1ccc(NC(=O)COC(=O)C2(c3ccccc3F)CCCC2)cc1 | i | -13* | -1 | 4 | 33 | 0.079
COc1ccc(C(=O)NN(C)c2nc(-c3ccccc3)nnc2C(F)(F)F)cc1 | x | -0.2 | 1 | 3 | x | x
COc1ccc2[nH]c(=O)c(CN(C(=O)NC3CCCCC3)C3CCCC3)cc2c1 | i | -2.8* | 0 | 2 | 0 | 0.072
COc1cccc(-n2nnnc2S(C)(=O)=O)c1 | i | -3.5* | x | 1 | 54 | 0.063*
O=C1c2ccccc2C(=O)N1CCCCN(C(=O)c1cccc([N+](=O)[O-])c1)c1ccc(Cl)cc1 | i | x | -1 | 2 | 40 | x
c1ccc(Oc2nc(Oc3ccccc3)nc(N3CCOCC3)n2)cc1 | i | -3.6* | -3 | 6 | x | u
C=CCNc1sc(C(=O)c2ccc(Br)s2)c(N)c1C#N | i | -3.6* | -17 | 2 | x | 0.056*
CCN(CCNC(=O)C1CCCN(Cc2nc(-c3ccc(OC)cc3)oc2C)C1)c1ccccc1 (stereo unspecified) | i | -3.9* | -2 | 9 | x | 0.059*
COc1ccccc1N1CCN(C2CCN(C3CCC(c4ccccc4)CC3)CC2)CC1 (stereo unspecified) | i | -3.1* | 2 | 5 | x | 0.061*
CCN1C(=O)/C(=C/c2ccc(C)s2)NC1=S | i | 4.6* | -5 | 1 | -4 | 0.094
CC(=O)c1c(OC(=O)c2ccco2)c2ccccc2n1C | x | x | 0 | 7 | x | x
Cc1ccc(C)c2[nH]c(=O)c(CN(Cc3ccco3)C(=S)NCC3CCCO3)cc12 (stereo unspecified) | i | -2.4 | -1 | 3 | -47 | x

From PubChem BioAssay
